One data set deals with Histone deacetylase 1 (Homo sapiens, UniProt Q13547). In words: Inhibition of recombinant full length HDAC1 (unknown origin) using Ac-peptide-AMC as substrate after 1 hr by fluorescence assay.
Data set [1] has as its target Protein deacetylase HDAC6 (Homo sapiens, UniProt Q9UBN7). Description: Inhibition of recombinant full length HDAC6 (unknown origin) using Ac-peptide-AMC as substrate after 1 hr by fluorescence assay.
Data set [2] addresses Polyamine deacetylase HDAC10 (Homo sapiens, UniProt Q969S8). In words: Inhibition of recombinant N-terminal FLAG-tagged human HDAC10 (2 to 631 residues) expressed in baculovirus infected Sf9 cells using Ac-peptide-AMC as substrate after 1 hr by fluorescence assay.
The subject of a further data set is Ramos. In words: Antiproliferative activity against human Ramos cells after 72 hrs by MTT assay. It is filed as functional, cell-based.
Data set [3] deals with JeKo-1. Description: Cell cycle arrest in human JeKo1 cells assessed as accumulation at G2/M phase at 1000 nM after 24 hrs by propidium iodide staining based flow cytometric analysis (reference value: 10.71 %). The class given is functional.
The subject of data set [4] is JeKo-1. In words: Induction of apoptosis in human JeKo1 cells assessed as viable cells at 10 nM after 48 hrs by annexin V-FITC/propidium iodide staining-based flow cytometric method (reference value: 91.6 %). It is filed as functional. Conditions: JeKo-1, 48 h, read-out: Activity. The procedure, abridged: (§1)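 Jeko-1 cells were grown in RPMI-1640 with 10% FBS at 37 °C under 5% CO2. They were exposed to 0, 10, 100 or 1000 nM for 48 h, then apoptosis induction was analysed.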

Data set [5] relates to JeKo-1. In words: Induction of apoptosis in human JeKo1 cells assessed as viable cells at 100 nM after 48 hrs by annexin V-FITC/propidium iodide staining-based flow cytometric method (reference value: 91.6 %). The class given is functional. Conditions: JeKo-1, 48 h, read-out: Activity. The procedure, abridged: as §1
Data set [6] has as its system JeKo-1. Description: Induction of apoptosis in human JeKo1 cells assessed as late apoptotic cells at 100 nM after 48 hrs by annexin V-FITC/propidium iodide staining-based flow cytometric method (reference value: 3.07 %). It is filed as functional. In a few lines:
as §1

In data set [7] the test system is JeKo-1. In words: Induction of apoptosis in human JeKo1 cells assessed as necrotic cells at 100 nM after 48 hrs by annexin V-FITC/propidium iodide staining-based flow cytometric method (reference value: 2.03 %). It is filed as functional. The procedure, abridged:
as §1

The test system of data set [8] is JeKo-1. In words: Induction of apoptosis in human JeKo1 cells assessed as viable cells at 1000 nM after 48 hrs by annexin V-FITC/propidium iodide staining-based flow cytometric method (reference value: 91.6 %). It is filed as functional. Conditions: JeKo-1, 48 h, read-out: Activity. In a few lines: as §1
Data set [9] relates to JeKo-1. Description: Induction of apoptosis in human JeKo1 cells assessed as necrotic cells at 1000 nM after 48 hrs by annexin V-FITC/propidium iodide staining-based flow cytometric method (reference value: 2.03 %). It is filed as functional. In a few lines: as §1
For data set [10], the system named is JeKo-1. In words: Induction of cell cycle arrest in human JeKo1 cells assessed as accumulation at G1 phase after 24 hrs by propidium iodide staining-based flow cytometric method. It is filed as functional.
Data set [11] is described as follows: Volume of distribution at steady state in Sprague-Dawley rat at 5 mg/kg, iv measured upto 24 hrs by LC-MS/MS analysis. It is filed as ADME, organism-based. Conditions: in vivo, read-out: Vdss. The procedure, abridged:
(§2)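 SD rats (200-250 g), six per time point, given 5 mg/kg as a tail-vein bolus or orally. Blood was taken by cardiac puncture before dosing and at 5, 15, 30, 45 min and 1, 2, 4, 6, 8, 10, 12 and 24 h. Plasma was spun at 4000 g for 15 min at 4 °C and stored at -80 °C. Analysis was LC-MS/MS with multiple-reaction monitoring, followed by noncompartmental analysis.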

A short description of data set [12]: Half life in Sprague-Dawley rat plasma at 5 mg/kg, po measured upto 24 hrs by LC-MS/MS analysis. The class given is ADME, organism-based. In a few lines:
as §2

For data set [13], the system named is Daudi. In words: Antitumour activity against human Daudi cells xenografted in NOD/SCID mouse assessed as reduction in tumour growth at 10 mg/kg, iv treated on day 1,3 and 5 per week and measured for every 2 days. It is filed as functional. To be noted: read-out: TGI. In a few lines: (§3)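 Daudi cells (107 in 100 µL serum-free RPMI 1640) were injected s.c. into the right flank of 5–6 week female NOD/SCID mice. At 100–200 mm3, mice were randomized six per group. Dosing was 10 mg/kg i.v. or 20 mg/kg p.o. in 8% HP-β-CD on days 1, 3 and 5 each week. Tumors were measured by caliper every 2 days, with TV = length × width² × 0.5.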

Data set [14] deals with Daudi. In words: Antitumour activity against human Daudi cells xenografted in NOD/SCID mouse assessed as reduction in tumour growth at 20 mg/kg, po treated on day 1,3 and 5 per week and measured for every 2 days. It is filed as functional. Conditions: read-out: TGI. In a few lines:
as §3

Structures are written as SMILES. pIC50: −log10 of the molar value.

Chain of Histone deacetylase 1 (Q13547 whole entry): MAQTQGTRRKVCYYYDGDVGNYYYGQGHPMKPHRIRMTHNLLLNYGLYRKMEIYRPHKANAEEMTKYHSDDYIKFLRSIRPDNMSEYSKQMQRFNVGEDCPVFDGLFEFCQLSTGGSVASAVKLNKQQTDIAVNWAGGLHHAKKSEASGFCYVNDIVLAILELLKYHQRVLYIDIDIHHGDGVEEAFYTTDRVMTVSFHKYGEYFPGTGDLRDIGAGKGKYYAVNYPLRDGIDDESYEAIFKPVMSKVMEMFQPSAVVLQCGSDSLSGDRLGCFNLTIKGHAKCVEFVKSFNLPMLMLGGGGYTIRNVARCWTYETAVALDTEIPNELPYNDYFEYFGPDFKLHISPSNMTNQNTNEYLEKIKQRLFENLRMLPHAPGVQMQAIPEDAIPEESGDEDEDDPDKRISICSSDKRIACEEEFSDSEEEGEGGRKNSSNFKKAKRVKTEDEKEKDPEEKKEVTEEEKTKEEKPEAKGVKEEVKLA
Chain of Polyamine deacetylase HDAC10 (Q969S8 whole entry, the tested form may be a part): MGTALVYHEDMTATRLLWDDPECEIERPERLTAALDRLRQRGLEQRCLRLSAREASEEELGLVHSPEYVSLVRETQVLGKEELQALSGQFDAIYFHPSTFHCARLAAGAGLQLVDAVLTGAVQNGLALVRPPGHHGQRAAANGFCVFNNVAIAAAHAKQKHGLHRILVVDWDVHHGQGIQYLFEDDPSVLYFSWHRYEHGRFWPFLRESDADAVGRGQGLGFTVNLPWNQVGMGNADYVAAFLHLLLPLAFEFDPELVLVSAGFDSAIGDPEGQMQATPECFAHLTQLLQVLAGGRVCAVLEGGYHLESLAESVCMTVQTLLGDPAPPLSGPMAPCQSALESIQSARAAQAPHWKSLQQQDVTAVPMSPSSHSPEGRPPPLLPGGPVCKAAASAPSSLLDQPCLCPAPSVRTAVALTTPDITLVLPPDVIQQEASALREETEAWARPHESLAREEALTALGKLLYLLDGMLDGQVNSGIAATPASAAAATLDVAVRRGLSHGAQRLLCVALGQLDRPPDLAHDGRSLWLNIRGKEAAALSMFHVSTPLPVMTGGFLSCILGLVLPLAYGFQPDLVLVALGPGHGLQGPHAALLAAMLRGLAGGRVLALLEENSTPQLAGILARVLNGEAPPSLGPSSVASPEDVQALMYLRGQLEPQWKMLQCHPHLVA
Chain of Protein deacetylase HDAC6 (Q9UBN7 whole entry, the tested form may be a part): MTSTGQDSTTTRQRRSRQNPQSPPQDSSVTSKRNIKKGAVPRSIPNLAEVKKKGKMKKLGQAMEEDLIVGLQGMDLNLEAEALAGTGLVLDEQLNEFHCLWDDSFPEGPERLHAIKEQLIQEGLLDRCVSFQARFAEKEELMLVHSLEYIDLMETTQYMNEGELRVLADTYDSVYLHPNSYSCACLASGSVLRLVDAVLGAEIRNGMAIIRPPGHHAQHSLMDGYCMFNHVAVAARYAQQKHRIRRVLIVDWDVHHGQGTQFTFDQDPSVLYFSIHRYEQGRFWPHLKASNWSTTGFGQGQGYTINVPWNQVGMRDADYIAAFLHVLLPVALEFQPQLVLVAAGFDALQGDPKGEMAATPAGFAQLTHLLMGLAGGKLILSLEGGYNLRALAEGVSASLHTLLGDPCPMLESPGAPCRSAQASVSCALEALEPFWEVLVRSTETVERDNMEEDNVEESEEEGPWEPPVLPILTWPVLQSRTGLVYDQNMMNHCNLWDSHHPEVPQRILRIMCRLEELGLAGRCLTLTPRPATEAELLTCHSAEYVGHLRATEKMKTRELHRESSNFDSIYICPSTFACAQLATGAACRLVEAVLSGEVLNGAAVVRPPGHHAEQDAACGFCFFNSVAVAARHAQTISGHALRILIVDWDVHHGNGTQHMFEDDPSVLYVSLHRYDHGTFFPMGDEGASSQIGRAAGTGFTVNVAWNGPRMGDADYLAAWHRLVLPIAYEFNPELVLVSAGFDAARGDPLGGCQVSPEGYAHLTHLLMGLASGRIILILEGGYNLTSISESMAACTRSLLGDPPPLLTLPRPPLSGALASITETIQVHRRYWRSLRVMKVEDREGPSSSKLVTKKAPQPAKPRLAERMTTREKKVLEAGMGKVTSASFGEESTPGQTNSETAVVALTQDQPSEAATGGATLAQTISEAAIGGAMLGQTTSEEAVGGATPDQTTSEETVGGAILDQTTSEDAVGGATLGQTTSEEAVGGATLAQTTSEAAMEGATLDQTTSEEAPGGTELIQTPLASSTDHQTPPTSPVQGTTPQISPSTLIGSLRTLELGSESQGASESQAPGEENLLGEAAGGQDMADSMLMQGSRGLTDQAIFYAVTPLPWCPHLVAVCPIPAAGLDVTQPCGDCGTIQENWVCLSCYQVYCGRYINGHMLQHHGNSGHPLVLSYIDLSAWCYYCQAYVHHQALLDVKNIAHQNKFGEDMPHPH

Take `Cc1ccc(CN2CCC(c3noc(CN(C)c4ncc(C(=O)NO)cn4)n3)CC2)cc1`: the pIC50 was 8.74 on Histone deacetylase 1, 7.25 in data set [1], 6.99 in data set [2] and 7.75 in the data set with Ramos. In addition, the Activity in the data set with JeKo-1 [3] was 4.32%; in the data set on JeKo-1 [6], 17.3%; with JeKo-1 [7], 0.061%; in the data set on JeKo-1 [9], 0.096%; with JeKo-1 [10] it was “Dose-dependent effect”. The viability at 0.01 µM in the data set on JeKo-1 [4] worked out at 91.8%. Further, the viability at 0.1 µM in the data set on JeKo-1 [5] was 54.3%. Also, the viability at 1 µM in the data set on JeKo-1 [8] is 26.9%. In data set [11], the Vd came out at 6.33 L/kg. The compound further had a half-life in data set [12] of 1.01 h. In the data set with Daudi [13], the inhibition in vivo at 10 mg/kg came to 46.1%. The inhibition in vivo at 20 mg/kg with Daudi [14] was found to be 53.8%.

For the origin of these results see ChEMBL document CHEMBL4364248, “Discovery of 1,2,4-oxadiazole-Containing hydroxamic acid derivatives as histone deacetylase inhibitors potential application in cancer therapy” (Eur J Med Chem, 2019).
